# Compounds with a hit are over-represented: about 1.4% of the library has one in this group of screens.
# CXCR6 inh = inhibitors of human CXCR6 receptor; CHO-K1 PathHunter CXCR6 beta-arrestin, luminescence; O00574; actives 0.36% (n = 360,000); inhibition, % at 20 µM; AID 602244; in the data active means inhibition above about 34%, passing the limit was not always enough;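 further: antagonist mode with CXCL16 agonist at 10 nM final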
# CCR6 antagonist = CCR6 (human) receptor antagonism; P51684; CHO-K1 CCR6 PathHunter beta-arrestin, luminescence, CCL20-stimulated; inhibition, % at 20 µM; actives 0.49% (n = 340,000);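 active means compounds whose inhibition of the agonist-driven luminescence signal at 20 µM reaches about 50%, limit read from the data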;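 further: cells stimulated with CCL20 at 14 nM final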
# APOBEC3G inh = blocks human APOBEC3G single-stranded DNA deamination | Q9HC16 | recombinant A3G, ssDNA deamination FAM/TAMRA fluorescence | inhibition, % at 20 µM | actives 0.28% (n = 330,000) | AID 493012;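 active means inhibition of at least 40% at 20 µM, with no more than 30% in the related APOBEC3A deaminase screen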
# APJ agonist = agonists of human APJ apelin receptor. actives 0.11% (n = 330,000). AID 2520. CHO-K1 APJ PathHunter beta-arrestin, luminescence; 0% DMSO wells, 100% apelin. activation, % at 20 µM;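 active means activation more than six SD over the plate average, tested at 20 µM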
#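 Material: engineered CHO-K1 APJ arrestin reporter cells; amount: 1000 CHO-K1 reporter cells seeded per well; incubation: compound stimulation 90 min at 25 °C, detection 60 min; signal: luminescent beta-gal fragment complementation, chemiluminescent substrate; read-out basis: APJ agonist activity; controls: DMSO-only wells as negative, 10 nM Apelin-13 as positive control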
# APJ antag = APJ receptor antagonism; P35414; CHO-K1 APJ beta-arrestin complementation, luminescence; inhibition, % at 20 µM; actives 0.32% (n = 330,000); AID 2521;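 active means inhibition above about 40% at 20 µM, limit read from the data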;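 further: cells challenged with 10 nM apelin-13 agonist together with compound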
# APOBEC3A inh = blocks human APOBEC3A ssDNA deamination | P31941 | recombinant A3A, FAM/TAMRA ssDNA deamination fluorescence | inhibition, % at 20 µM | actives 0.41% (n = 330,000);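 active means at least 40% inhibition at 20 µM here, with at most 30% in a related deaminase screen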
# Target sequence (P31941 whole entry, looked up): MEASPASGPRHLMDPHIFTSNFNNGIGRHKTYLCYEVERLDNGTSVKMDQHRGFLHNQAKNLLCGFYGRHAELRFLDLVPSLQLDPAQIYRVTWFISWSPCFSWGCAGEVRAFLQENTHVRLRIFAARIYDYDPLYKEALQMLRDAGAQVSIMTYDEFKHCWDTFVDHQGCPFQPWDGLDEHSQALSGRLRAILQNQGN
# APOBEC3G confirm = confirmation of human APOBEC3G DNA deaminase inhibitors | recombinant A3G ssDNA deaminase, UDG/FAM-TAMRA fluorescence | inhibition, % at 20 µM | shares compounds with APOBEC3G inh | actives 72% (n = 890);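 active means inhibition reaching a set limit in any replicate at 20 µM, the limit being 80% of the first screen's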
# UDG A3G counter = inhibits E. coli UDG, flagging false APOBEC3G inhibitors. inhibition, % at 20 µM. shares compounds with APOBEC3G inh. UDG counterscreen, FAM/TAMRA oligo fluorescence. 710 tested, under 10 active;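 active means compounds giving 40% or more inhibition at 20 µM in any one of the three replicates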;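 further: inhibitors lower the FAM signal released by uracil excision and alkaline cleavage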
# Target sequence (P12295 whole entry, looked up): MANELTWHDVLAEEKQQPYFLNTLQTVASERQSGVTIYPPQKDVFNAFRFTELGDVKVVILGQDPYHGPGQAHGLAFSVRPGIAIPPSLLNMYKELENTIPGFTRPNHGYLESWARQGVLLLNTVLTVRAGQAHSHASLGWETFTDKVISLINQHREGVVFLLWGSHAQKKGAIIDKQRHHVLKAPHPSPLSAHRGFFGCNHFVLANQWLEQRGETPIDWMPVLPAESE
# A number is an active result; i = inactive; nt = not tested or not shown.
SMILES,CXCR6 inh,CCR6 antagonist,APOBEC3G inh,APJ agonist,APJ antag,APOBEC3A inh,APOBEC3G confirm,UDG A3G counter
COc1ccc(-n2nnnc2-c2ccc(S(C)(=O)=O)cc2Cl)cc1,i,i,i,i,i,i,nt,nt
CC(C)C(NC(=O)c1ccc(F)cc1)C(=O)N1CCOCC1 (stereo unspecified),i,i,i,i,i,i,nt,nt
CC(C)c1cccc(-c2ccc3c(c2)S(=O)(=O)c2cccc(C(=O)NCc4ccccc4Cl)c2C3=O)c1,i,i,i,i,i,i,nt,nt
COCCCNC(=S)NNC(=S)Nc1ccccc1,i,i,42.3,i,i,i,71.6,i
CCOCC(=O)Nc1nnc(COc2ccc(Cl)cc2)s1,i,i,41,i,i,i,20,i
N#Cc1c(-c2ccc(Cl)cc2)n(O)c2ccccc12,i,i,nt,nt,nt,nt,nt,nt
COc1ccc([N+](=O)[O-])cc1NS(=O)(=O)c1cc(C(=O)NCc2cccnc2)ccc1Cl,i,i,i,i,i,i,nt,nt
Cc1ccc(C)n1-c1nc(=S)[nH][nH]1,i,i,58.6,i,i,i,73.7,i
CCCn1c(N)c(C(=O)CSc2nc(C)nc3sc(C)c(C)c23)c(=O)[nH]c1=O,i,i,i,i,i,i,nt,nt
COC(=O)[C@]1(C)N[C@H](CN(C)C(=O)COc2ccccc2)[C@@H]2C(=O)N(C)C(=O)[C@@H]21,i,i,74,i,i,i,i,nt
c1ccc2c(c1)OCC(c1nnc3sc(-c4ccc5c(c4)OCO5)nn13)O2 (stereo unspecified),i,i,57.3,i,i,i,47.5,i
CCOC(=O)c1c(NC(C)=O)sc2c1CCC(C=O)=C2Sc1ccccc1,i,i,41,i,i,i,i,i
CN(C)S(=O)(=O)c1cccc(-n2sc3ccccc3c2=O)c1,i,i,85,i,i,i,93,i
CCOC(=O)C1=C(C)N(c2ccc(C)cc2)C(=O)/C1=C\c1ccc(O)c(OC)c1,i,i,76.6,i,i,i,i,nt
CNC(=O)c1ccc(NC(=O)CC23CC4CC(CC(C4)C2)C3)cc1,i,i,i,i,i,i,nt,nt
c1cncc(-c2nnc(-c3cccnc3)nn2)c1,i,i,44.0,i,i,i,22.1,i
CCN(CC)C(=O)CSc1nc2c(sc(=S)n2-c2ccccc2)c(=O)n1-c1ccc(OC)cc1OC,i,i,53,i,i,i,56,i
NC(CSCc1cccc(Br)c1)C(=O)O (stereo unspecified),i,i,i,i,i,i,nt,nt
COC(=O)CSc1nc(N)c2c3c(sc2n1)C(c1ccccc1)SC(c1ccccc1)C3 (stereo unspecified),i,i,42.8,i,i,i,i,i
CC1CCCN(C(=O)CSc2nnc(-c3ccncc3)n2C)C1 (stereo unspecified),i,i,i,i,i,i,nt,nt
Cc1ccc(/C=N/n2c(-c3cccnc3)n[nH]c2=S)s1,i,i,55.5,i,i,i,70.9,i
CCn1c(CSc2nc3ccccc3[nH]2)n[nH]c1=S,i,i,46,i,i,i,55,i
CCC1=NNc2cccc3c(OC)ccc1c23,nt,nt,60.1,i,i,i,73.1,nt
C[C@H]1CN([C@@H](C)CO)C(=O)c2cccc(NC(=O)C3CC3)c2O[C@H]1CN(C)Cc1ccncc1,i,i,i,i,i,i,nt,nt
Cc1ccccc1S(=O)(=O)NCc1ccc(N2CCN(C)CC2)cc1,i,i,i,i,i,i,nt,nt
SMILES,CXCR6 inh,CCR6 antagonist,APOBEC3G inh,APJ agonist,APJ antag,APOBEC3A inh,APOBEC3G confirm,UDG A3G counter
Oc1cc2c(cc1O)C1c3ccc(O)c(O)c3OCC1(O)C2 (stereo unspecified),i,i,61,i,i,i,69,nt
COC(=O)[C@H](CCSC)NC(=O)c1cc2c(cn1)[nH]c1ccccc12,i,i,57.0,i,i,i,56.0,i
CC1CCC2(CC1)NC(=S)N(c1ccccc1)N2 (stereo unspecified),i,i,61,i,i,i,23,i
Cc1ccc(C(c2nnnn2CS(=O)(=O)c2ccc(C)cc2)N2CCN(c3ncccn3)CC2)cc1 (stereo unspecified),i,i,71.2,i,i,i,i,nt
CCn1c(=O)c2c(nc(SCC(=O)NC3CCCC3)n2C)n(C)c1=O,i,i,i,i,i,i,nt,nt
Cc1ccc(C)c(NCC(=O)NNC(=S)Nc2ccccc2)c1,i,i,i,i,i,i,nt,nt
